Reference: ChEMBL document CHEMBL2146385, “Synthesis and antiviral evaluation of bis(POM) prodrugs of (E)-[4'-phosphono-but-2'-en-1'-yl]purine nucleosides” (Eur J Med Chem, 2012)
The source made the active and inactive calls. No cut-off for these calls is given here.

How the values were obtained:
Human alphaherpesvirus 1 [1] = assay: Antiviral activity against HSV1 KOS infected in HEL assessed as inhibition of virus-induced cytopathicity after 3 days; format: functional, organism-based; details: Human alphaherpesvirus 1, KOS, 72 h
[2] = Cytotoxicity against HEL assessed as minimum compound concentration causes microscopically detectable alteration of cell morphology after 3 days; format: cell-based; details: human, HEL cells
Human alphaherpesvirus 2 = assay: Antiviral activity against HSV2 G infected in HEL assessed as inhibition of virus-induced cytopathicity after 3 days; format: functional, organism-based; details: Human alphaherpesvirus 2, strain G, 72 h
How it was run: (§1)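 Confluent cell monolayers infected with 100 CCID50 of virus in the presence of test compound at 100, 20,... μM. Cytopathicity was scored once it was complete in untreated infected controls.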

Vaccinia virus = assay: Antiviral activity against Vaccinia virus infected in HEL assessed as inhibition of virus-induced cytopathicity after 3 days; format: functional, organism-based; details: Orthopoxvirus vaccinia, 72 h
Coxsackievirus B4 = assay: Antiviral activity against Coxsackievirus B4 infected in human HeLa assessed as inhibition of virus-induced cytopathicity after 3 days; format: functional, organism-based; how it was run: as §1
Punta Toro virus = assay: Antiviral activity against Punta Toro virus infected in african green monkey Vero assessed as inhibition of virus-induced cytopathicity after 3 days; format: functional, organism-based; how it was run: as §1
Sindbis virus = assay: Antiviral activity against Sindbis virus infected in african green monkey Vero assessed as inhibition of virus-induced cytopathicity after 3 days; format: functional, organism-based; how it was run: as §1
Human alphaherpesvirus 1 [3] = assay: Antiviral activity against acyclovir-resistant thymidine kinase deficient HSV1 KOS infected in HEL assessed as inhibition of virus-induced cytopathicity after 3 days; format: functional, organism-based; details: Human alphaherpesvirus 1, KOS, 72 h
Human alphaherpesvirus 3 [4] = assay: Antiviral activity against VZV OKA expressing thymidine kinase infected in HEL cells assessed as inhibition of virus-induced cytopathogenicity after 3 days; format: functional, cell-based; details: Human alphaherpesvirus 3, strain Oka vaccine, 72 h
[5] = system: Mammalian orthoreovirus 1; assay: Antiviral activity against Reovirus-1 infected in african green monkey Vero assessed as inhibition of virus-induced cytopathicity after 3 days; format: functional, organism-based; how it was run: as §1
Influenza A virus [6] = assay: Antiviral activity against Influenza A virus H1N1 infected in MDCK assessed as inhibition of virus-induced cytopathicity after 3 days; format: functional, organism-based
[7] = Cytotoxicity against HEL after 3 days; format: cell-based; details: human, HEL cells
How it was run: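 HEL cells were seeded at 5×10^3 cells/well and allowed to grow for 24 h, then given medium with varying compound concentrations. After 3 days at 37 °C, cells were counted with a Coulter counter.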

[8] = system: Vesicular stomatitis virus; assay: Antiviral activity against Vesicular stomatitis virus infected in human HeLa assessed as inhibition of virus-induced cytopathicity after 3 days; format: functional, organism-based
Influenza A virus [9] = assay: Antiviral activity against Influenza A virus H3N2 infected in MDCK assessed as inhibition of virus-induced cytopathicity after 3 days; format: functional, organism-based
Human respirovirus 3 = assay: Antiviral activity against Parainfluenza-3 virus infected in african green monkey Vero assessed as inhibition of virus-induced cytopathicity after 3 days; format: functional, organism-based; how it was run: as §1
[10] = system: Vesicular stomatitis virus; assay: Antiviral activity against Vesicular stomatitis virus infected in MDCK assessed as inhibition of virus-induced cytopathicity after 3 days; format: functional, organism-based
[11] = system: Respiratory syncytial virus; assay: Antiviral activity against Respiratory syncytial virus infected in human HeLa assessed as inhibition of virus-induced cytopathicity after 3 days; format: functional, organism-based; how it was run: as §1
Influenza B virus = assay: Antiviral activity against Influenza B virus infected in MDCK assessed as inhibition of virus-induced cytopathicity after 3 days; format: functional, organism-based
Human alphaherpesvirus 3 [12] = assay: Antiviral activity against thymidine kinase-deficient VZV 07/1 infected in human HEL cells assessed as reduction of virus-induced cytopathogenicity after 3 days; format: functional, organism-based; details: Human alphaherpesvirus 3, 07/1, HEL, 72 h

Structure (SMILES) | EC50 (Human alphaherpesvirus 1 [1]) | MCC at 72 h [2] | EC50 (Human alphaherpesvirus 2) | EC50 (Vaccinia virus) | Activity (Coxsackievirus B4) | Activity (Punta Toro virus) | Activity (Sindbis virus) | EC50 (Human alphaherpesvirus 1 [3]) | EC50 (Human alphaherpesvirus 3 [4]) | Activity [5] | Activity (Influenza A virus [6]) | CC50 at 72 h [7] | Activity [8] | Activity (Influenza A virus [9]) | Activity (Human respirovirus 3) | Activity [10] | Activity [11] | Activity (Influenza B virus) | EC50 (Human alphaherpesvirus 3 [12])
O=c1[nH]c(=O)n([C@H]2C[C@H](O)[C@@H](CO)O2)cc1/C=C/Br [BRIVUDINE] | 0.08 µM | > 100 µM | 50 µM | 5 µM |  |  |  |  |  |  |  |  |  |  |  |  |  |  | 
CC(C)(C)C(=O)OCOP(=O)(C/C=C/Cn1cnc2c(N)ncnc21)OCOC(=O)C(C)(C)C | > 100 µM | > 100 µM | 45 µM | > 100 µM | inactive | inactive | inactive | 20 µM | 12.6 µM | inactive | inactive | 11.6 µM | inactive | inactive | inactive | inactive | inactive | inactive | 13.5 µM
CC(C)(C)C(=O)OCOP(=O)(C/C=C/Cn1cnc2c(NC3CC3)ncnc21)OCOC(=O)C(C)(C)C | > 100 µM | > 100 µM | > 100 µM | > 100 µM | inactive | inactive | inactive | > 100 µM | 55.7 µM | inactive | inactive | 39.6 µM | inactive | inactive | inactive | inactive | inactive | inactive | 47.2 µM
C=CCNc1ncnc2c1ncn2C/C=C/CP(=O)(OCOC(=O)C(C)(C)C)OCOC(=O)C(C)(C)C | > 100 µM | > 100 µM | > 100 µM | > 100 µM | inactive | inactive | inactive | > 100 µM | > 100 µM | inactive | inactive | > 100 µM | inactive | inactive | inactive | inactive | inactive | inactive | > 100 µM
CC(C)(C)C(=O)OCOP(=O)(C/C=C/Cn1cnc2c(=O)n3cc[nH]c3nc21)OCOC(=O)C(C)(C)C | > 100 µM | > 100 µM | > 100 µM | > 100 µM | inactive | inactive | inactive | > 100 µM | 17.3 µM | inactive | inactive |  | inactive | inactive | inactive | inactive | inactive | inactive | 40.7 µM
CCCCNc1nc(N)nc2c1ncn2C/C=C/CP(=O)(OCOC(=O)C(C)(C)C)OCOC(=O)C(C)(C)C | > 100 µM | > 100 µM | > 100 µM | > 100 µM | inactive | inactive | inactive | > 100 µM | 32.4 µM | inactive | inactive | 60 µM | inactive | inactive | inactive | inactive | inactive | inactive | 43.6 µM
CC(C)(C)C(=O)OCOP(=O)(C/C=C/Cn1cnc2c(NC3CCCCC3)ncnc21)OCOC(=O)C(C)(C)C | > 100 µM | 100 µM | > 100 µM | > 100 µM | inactive | inactive | inactive | > 100 µM | 20 µM | inactive | inactive | 11.4 µM | inactive | inactive | inactive | inactive | inactive | inactive | > 20 µM
CC(C)(C)C(=O)OCOP(=O)(C/C=C/Cn1cnc2c(Cl)ncnc21)OCOC(=O)C(C)(C)C | > 20 µM | 100 µM | > 20 µM | > 20 µM | inactive | inactive | inactive | > 20 µM | > 20 µM | inactive | inactive | 10.5 µM | inactive | inactive | inactive | inactive | inactive | inactive | > 20 µM
CC(C)(C)C(=O)OCOP(=O)(C/C=C/Cn1cnc2c(NC3CCCCC3)nc(N)nc21)OCOC(=O)C(C)(C)C | > 100 µM | 100 µM | > 100 µM | > 100 µM | inactive | inactive | inactive | > 100 µM | 6.34 µM | inactive | inactive | 9 µM | inactive | inactive | inactive | inactive | inactive | inactive | 20 µM
CC(C)c1ccc(Nc2nc(N)nc3c2ncn3C/C=C/CP(=O)(OCOC(=O)C(C)(C)C)OCOC(=O)C(C)(C)C)cc1 | > 100 µM | > 100 µM | > 100 µM | > 100 µM | inactive | inactive | inactive | > 100 µM | > 20 µM | inactive | inactive | 46 µM | inactive | inactive | inactive | inactive | inactive | inactive | > 100 µM
Nc1ccn(C[C@@H](CO)OCP(=O)(O)O)c(=O)n1 [CIDOFOVIR] | 1.2 µM |  | 1 µM | 10 µM |  |  |  |  |  |  |  |  |  |  |  |  |  |  | 
CC(C)(C)C(=O)OCOP(=O)(C/C=C/Cn1cnc2c(=O)[nH]cnc21)OCOC(=O)C(C)(C)C | > 100 µM | > 100 µM | > 100 µM | > 100 µM | inactive | inactive | inactive | > 100 µM | > 100 µM | inactive | inactive | 51.9 µM | inactive | inactive | inactive | inactive | inactive | inactive | > 20 µM
CC(C)(C)C(=O)OCOP(=O)(C/C=C/Cn1cnc2c(Cl)nc(N)nc21)OCOC(=O)C(C)(C)C | > 20 µM | > 100 µM | > 20 µM | > 20 µM | inactive | inactive | inactive | > 20 µM | 4.4 µM | inactive | inactive | 5.4 µM | inactive | inactive | inactive | inactive | inactive | inactive | 2.2 µM
CC(C)(C)C(=O)OCOP(=O)(C/C=C/Cn1cnc2c(NC3CC3)nc(N)nc21)OCOC(=O)C(C)(C)C | 16.3 µM | > 100 µM | 7.2 µM | 20 µM | inactive | inactive | inactive | 16.3 µM | 0.8 µM | inactive | inactive | 2.3 µM | inactive | inactive | inactive | inactive | inactive | inactive | 0.8 µM
Nc1nc2c(ncn2COCCO)c(=O)[nH]1 [ACYCLOVIR] |  | > 100 µM |  | > 250 µM |  |  |  |  |  |  |  | 134 µM |  |  |  |  |  |  | 
